Screens as filed in PubChem BioAssay.
An excerpt weighted towards active compounds, which were near 3.4% of everything screened.
Efa HMGR inh – inhibitors of E. faecalis class II HMGR, primary screen, biochemical, Enterococcus faecalis | HMG-CoA reductase (Enterococcus faecalis, mvaE) | purified E. faecalis HMGR, NADPH absorbance 340 nm kinetic | inhibition, % at 10 µM | 190,000 tested, 0.41% active;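 active = inhibition above a set limit, the median over all tested compounds plus 3 SD, cut at about 9.5% in these data; inconclusive = no clear call, values can overlap the other calls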;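 also: enzyme runs in reverse so mevalonate oxidation gives rising NADPH absorbance; 0% = complete reaction with DMSO and 100% = background rate lacking mevalonate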
Runt-SMMHC FRET – inhibitors of RUNX1 Runt–CBFb-SMMHC binding, primary screen, biochemical, FRET, Cerulean-Runt, Venus-CBFb-SMMHC, uHTS; Cerulean-Runt/Venus-CBFb-SMMHC FRET ratio 530/480, 1 h; inhibition, % at 20 µM; 220,000 tested, 0.74% active;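 active = mean inhibition across duplicate retests at 20 µM reaching about 50%, limit read from the data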;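 also: 0% = DMSO wells and 100% = wells with excess untagged CBFb-SMMHC; inhibitors lower the FRET ratio by blocking Runt binding to CBFb-SMMHC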
Runt-CBFb FRET – inhibitors of RUNX1 Runt–CBFb binding, primary screen, biochemical, FRET, Cerulean-Runt, Venus-CBFb, uHTS. Runt-related transcription factor 1 (Homo sapiens) + Core-binding factor subunit beta …. Cerulean-Runt/Venus-CBFb FRET ratio 530/480, 1 h. AID 1496, 2009. 220,000 tested, 0.46% active. inhibition, % at 20 µM;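 active = inhibition over about 50% at 20 µM in the single-dose screen, limit read from the data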;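 also: 0% = DMSO wells and 100% = excess unlabeled CBFb competitor control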
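Doses: 20 µM compound in 1% DMSO | Material: Cerulean-labeled Runt domain protein | Amount: Each fluorescent fusion protein 100 nM | Schedule: Two 1 h room-temperature incubations shielded from light | Measured by: FRET fluorescence | Evaluation: Loss of energy transfer signal | Controls: Unlabeled CBFb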
PHOSPHO1 block – PubChem AID 1565; 290,000 tested, 1.1% active; recombinant PHOSPHO1, absorbance phosphatase assay; inhibition, % at 13.3 µM; in the data active = inhibition above about 60%
Target sequence (Q8TCT1 whole entry, looked up): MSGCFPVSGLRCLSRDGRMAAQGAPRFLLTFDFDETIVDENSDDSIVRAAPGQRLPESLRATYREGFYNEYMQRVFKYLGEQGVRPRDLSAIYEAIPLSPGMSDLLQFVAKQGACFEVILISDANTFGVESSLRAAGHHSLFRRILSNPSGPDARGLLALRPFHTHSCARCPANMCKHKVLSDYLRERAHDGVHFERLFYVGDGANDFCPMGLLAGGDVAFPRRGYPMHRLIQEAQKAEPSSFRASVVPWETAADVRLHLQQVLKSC
Wee1 degr inh – Wee1 degradation inhibitors, primary screen, cell-based, HeLa, Wee1K328M-luciferase, luminescence. reporter increase, % at 5 µM. 220,000 tested, 1.2% active. Wee1-like protein kinase (Homo sapiens), P30291. AID 1321, 2008. HeLa Luc-Wee1K328M stability; 100% = proteasome inhibitor MG132 effect;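 active = activation above the mean of all tested compounds plus 3 SD, set per screening run, cut at about 8.8% in these data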;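 also: cells exposed to compound for 20 h before luminescence read; 0% = DMSO alone and 100% = MG132 at 30 µM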
RanGTP-Imp inh – inhibitors of RanGTP-importin-beta interaction, primary screen, biochemical, FRET, CFP-Ran, YFP-importin-beta, homogeneous | cell-free CFP-Ran/YFP-importin-beta FRET ratio | 300,000 tested, 1.1% active | inhibition, % (concentration not given with the values);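 active = more than half of the replicate wells show a fall in the fluorescence ratio signal beyond about 16%, limit read from the data, passing the limit was not always enough; inconclusive = exactly half of the replicate wells pass the set limit; inactive = fewer than half of replicates pass the limit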;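 also: 0% = DMSO wells and 100% = Ran loaded with GDP instead of GTP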
* = called active by the depositor.

Screening COc1ccc(-n2c(=O)c3c(C)c(C)sc3n(Cc3cccc(F)c3)c2=O)c(OC)c1 returned Efa HMGR inh -0.9, Runt-SMMHC FRET -1.4, Runt-CBFb FRET -3.5, PHOSPHO1 block -14.8, Wee1 degr inh 4.4 and RanGTP-Imp inh -0.8.
For COc1ccc(Br)cc1CN1CCN(C(=O)c2ccco2)CC1 the results were PHOSPHO1 block 46.6 and RanGTP-Imp inh 0.7.
Screening COC(=O)Nc1sc2c(c1C(N)=O)CCCCCC2 returned Efa HMGR inh -8.5, Runt-SMMHC FRET 0.5, Runt-CBFb FRET 32.6, PHOSPHO1 block 69.2*, Wee1 degr inh 0.0 and RanGTP-Imp inh 1.8.
For NC(=O)c1cc2ccc(O)cc2oc1=NCc1ccccc1 the results were Efa HMGR inh 2.5, Runt-SMMHC FRET 82.8*, Runt-CBFb FRET 5.4, PHOSPHO1 block -15.8, Wee1 degr inh -0.1 and RanGTP-Imp inh 180.9*.
Screening CC(C)CCOc1cccc(OCC(=O)Nc2ccncc2)c1 returned PHOSPHO1 block 11.0 and RanGTP-Imp inh inconclusive.
CCOC(=O)CCC(=O)NCc1ccc2c(c1)cc(C)n2C was read as Efa HMGR inh -2.5, Runt-SMMHC FRET -21.1, Runt-CBFb FRET -3.8, PHOSPHO1 block -1.6, Wee1 degr inh -1.8 and RanGTP-Imp inh -0.5.
Cc1ccoc1C(=O)N1CCCC(CCC(=O)N2CCN(c3ccccn3)CC2)C1 (centres undefined) was read as Efa HMGR inh -2.0, Runt-SMMHC FRET -4.4, Runt-CBFb FRET 1.1, PHOSPHO1 block 14.7, Wee1 degr inh 1.7 and RanGTP-Imp inh -0.1.
Screening COc1ccc(OCC(=O)Nc2ccc(N3CCN(Cc4ccccc4F)CC3)cc2)cc1 returned PHOSPHO1 block 46.3 and RanGTP-Imp inh 2.5.
Screening Fc1ccc(N/N=C/c2ccc(N3CCOCC3)cc2)c(F)c1 returned Efa HMGR inh 0.4, Runt-SMMHC FRET 1.4, Runt-CBFb FRET 1.9, PHOSPHO1 block -121.4, Wee1 degr inh -2.9 and RanGTP-Imp inh -2.3.
CCN(CC)c1ccc(NC(=O)c2ccco2)cc1 was read as Efa HMGR inh -2.3, Runt-SMMHC FRET 7.6, Runt-CBFb FRET 8.1, PHOSPHO1 block 61.1*, Wee1 degr inh 3.7 and RanGTP-Imp inh -1.7.
Screening Cc1ccc(-c2csc3n[nH]c(=S)n23)cc1 returned Efa HMGR inh -0.9, Runt-SMMHC FRET 42.1, Runt-CBFb FRET 22.3, PHOSPHO1 block 94.9*, Wee1 degr inh -1.6 and RanGTP-Imp inh 1.9.
For COc1ccc(CNC(=O)Cn2cccc2C(=O)c2ccccc2)cc1 the results were PHOSPHO1 block 49.6 and RanGTP-Imp inh -0.1.
`O=C(O)CC1COc2ccccc2N1C(=O)c1ccccc1Cl` (centres undefined) gave Efa HMGR inh 0.9, Runt-SMMHC FRET 0.3, Runt-CBFb FRET 0.1, PHOSPHO1 block 16.5, Wee1 degr inh -1.2 and RanGTP-Imp inh inconclusive.
Cc1occc1C(=O)Nc1cccc(Cl)c1Cl was read as PHOSPHO1 block -39.4 and RanGTP-Imp inh 3.5.
CCOC(=O)CC1COCCN1C(=O)c1ccc2oc(Cc3ccccc3)nc2c1 (centres undefined) was read as PHOSPHO1 block 36.4 and RanGTP-Imp inh 1.0.
For O=[N+]([O-])c1ccc(-n2cccc2/C=N/Nc2nc(N3CCCCC3)nc(N3CCCCC3)n2)cc1 the results were Efa HMGR inh -1.4, PHOSPHO1 block -17.0, Wee1 degr inh 10.6* and RanGTP-Imp inh 11.7.
`CCOC(=O)CNc1cccc(C(F)(F)F)c1` gave Efa HMGR inh -1.4, Runt-SMMHC FRET -1.6, Runt-CBFb FRET 0.6, PHOSPHO1 block 41.7, Wee1 degr inh -0.7 and RanGTP-Imp inh 0.0.
For Cc1ccccc1OCC(=O)Nc1ccc(NC(=O)c2ccco2)cc1 the results were Efa HMGR inh -9.5, Runt-SMMHC FRET 3.0, Runt-CBFb FRET -1.8, PHOSPHO1 block 67.3*, Wee1 degr inh 2.2 and RanGTP-Imp inh -2.7.
Screening O=C(Nc1ccccn1)C1COc2ccccc2O1 (centres undefined) returned Efa HMGR inh -6.5, Runt-SMMHC FRET -3.9, Runt-CBFb FRET 0.2, PHOSPHO1 block 6.7, Wee1 degr inh -0.1 and RanGTP-Imp inh 1.4.
For C[N+]1(CCCCCCC(=O)/C=N/O)CCCCCC1 the results were Efa HMGR inh -6.3, Runt-SMMHC FRET 2.0, Runt-CBFb FRET -5.5, PHOSPHO1 block 82.0*, Wee1 degr inh 0.1 and RanGTP-Imp inh -5.4.
O=C(NCCS(=O)(=O)NCc1ccccc1Cl)c1ccccc1 was read as RanGTP-Imp inh 6.8.
Screening O=c1c2ccccc2c(C=Nc2ccc(O)cc2)c(O)n1Cc1ccccc1 returned Runt-SMMHC FRET -78.8, Runt-CBFb FRET -79.8, PHOSPHO1 block 2.6, Wee1 degr inh 2.5 and RanGTP-Imp inh 33.3*.
For CCOC(=O)CC(=O)CSc1nc2c(c(C)c1C#N)CCC2 the results were Efa HMGR inh -9.5, Runt-SMMHC FRET 12.8, Runt-CBFb FRET 11.1, PHOSPHO1 block 45.5, Wee1 degr inh 2.4 and RanGTP-Imp inh 24.3*.
For COC(=O)CNC(=O)c1cc(OC)cc(OC)c1 the results were Efa HMGR inh 17.6*, Runt-SMMHC FRET -3.7, Runt-CBFb FRET -0.3, PHOSPHO1 block 32.8, Wee1 degr inh -0.3 and RanGTP-Imp inh 1.0.
For CCN(CC)/C(=N/S(=O)(=O)c1ccc(C)cc1)c1ccccc1 the results were Efa HMGR inh -1.6, Runt-SMMHC FRET 0.2, Runt-CBFb FRET 1.8, PHOSPHO1 block 12.8, Wee1 degr inh 10.0* and RanGTP-Imp inh 3.0.
CS(=O)(=O)N(CC(=O)Nc1ccc2c(c1)OCO2)Cc1ccccc1 was read as Efa HMGR inh -4.6, Runt-SMMHC FRET 0.3, Runt-CBFb FRET 2.0, PHOSPHO1 block 17.6, Wee1 degr inh 0.4 and RanGTP-Imp inh inconclusive.
`CN(C)c1nc2n(c(=O)n1)CCS2` gave Efa HMGR inh -1.2, Runt-SMMHC FRET -1.8, Runt-CBFb FRET 2.8, PHOSPHO1 block -2.0, Wee1 degr inh 0.2 and RanGTP-Imp inh 1.1.
For CCc1ccc(-c2nc(CN3CCC(C(=O)NCc4ccccc4OC)CC3)c(C)o2)cc1 the results were Efa HMGR inh 0.3, Runt-SMMHC FRET -1.8, Runt-CBFb FRET 1.0, PHOSPHO1 block 76.8*, Wee1 degr inh 2.7 and RanGTP-Imp inh 4.6.
`CC(=O)c1c(C)oc2ccc(O)c(CN3CCOCC3)c12` gave Efa HMGR inh -0.2, Runt-SMMHC FRET -1.0, Runt-CBFb FRET 1.1, PHOSPHO1 block 9.1, Wee1 degr inh -1.4 and RanGTP-Imp inh 0.7.
